Measured values from ChEMBL document CHEMBL1773006, “Enone- and chalcone-chloroquinoline hybrid analogues: in silico guided design, synthesis, antiplasmodial activity, in vitro metabolism, and mechanistic studies” (J Med Chem, 2011).
Converted amounts (≈) assume the structure as drawn. Each block holds one molecule with its values, some of them ahead of it.

Key:
[1] = Partition coefficient, log D of the compound at pH 3 by HPLC analysis; type: physicochemical; conditions: octanol/water
[2] = tested on: Plasmodium falciparum; assay: Antiplasmodial activity against chloroquine-sensitive Plasmodium falciparum D10 by FACS-based assay; type: functional, organism-based
[3] = tested on: Plasmodium falciparum; assay: Antiplasmodial activity against chloroquine-resistant Plasmodium falciparum Dd2 by FACS-based assay; type: functional, organism-based
[4] = tested on: Plasmodium falciparum; assay: Antiplasmodial activity against chloroquine-resistant Plasmodium falciparum W2 by FACS-based assay; type: functional, organism-based
Method in brief: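 W2 parasites kept in continuous culture in standard medium with 10% human serum, synchronized with 5% D-sorbitol at ring stage when needed. Parasite development read by FACS. Final DMSO at most 0.5%. IC50 in µM is the mean of two independent determinations, each run in duplicate.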

[5] = (§1) Half life in human liver microsomes assessed as compound degradation at 1 uM by LC-MS analysis in presence of NADPH and UDPGA; type: ADME, Microsome; conditions: liver microsomes
[6] = (§2) Half life in mouse liver microsomes assessed as compound degradation at 1 uM by LC-MS analysis in presence of NADPH and UDPGA; type: ADME, Microsome; conditions: liver microsomes
[7] = Partition coefficient, log D of the compound at pH 7.4 by HPLC analysis; type: physicochemical; conditions: octanol/water
[8] = Solubility of the compound in 0.01 M hydrochloric acid at pH 2; type: physicochemical
[9] = Solubility of the compound in phosphate buffer at pH 6.5; type: physicochemical
[10] = Ratio of compound IC50 to hematin IC50 for inhibition of beta-hematin formation
[11] = Inhibition of Plasmodium falciparum falcipain 2 assessed as benzyloxycarbonyl-Phe-Leu-7-amino-4-methylcoumarin substrate hydrolysis after 30 mins by spectrofluorometry analysis
[12] = tested on: Liver microsomes; assay: as §1; type: ADME, Microsome; conditions: microsomes, 1 µM
[13] = tested on: Liver; assay: as §2; type: ADME, Microsome; conditions: microsomes, 1 µM
[14] = tested on: Plasmodium falciparum; assay: Antiplasmodial activity against chloroquine-sensitive Plasmodium falciparum D10 infected in erythrocytes assessed as inhibition of sorbitol-induced hemolysis after 15 mins; type: functional
[15] = tested on: CHO; assay: Cytotoxicity against CHO cells at 100 uM; type: cell-based, Cricetulus griseus; conditions: chinese hamster
[16] = 0.01 M hydrochloric acid, read-out: solubility
[17] = phosphate buffer, read-out: solubility

Structure (SMILES): COc1ccc(C(=O)/C=C/c2ccc(OCCN3CCN(c4ccnc5cc(Cl)ccc45)CC3)c(OC)c2)c(OC)c1
logD [1]: 2.2
IC50 [2]: 1200 nM
IC50 [3]: 500 nM
IC50 [4]: 600 nM
half-life at 1 µM [5]: 11.5 min
half-life at 1 µM [6]: 9.8 min
logD [7]: 5.3
solubility ([8]; buffer): > 100 µg/mL
solubility ([9]; buffer): < 1.6 µg/mL
Ratio IC50 [10]: 0.2
IC50 [11]: 11700 nM

Structure (SMILES): COc1ccc(C(=O)/C=C/c2cc(CN3CCN(c4ccnc5cc(Cl)ccc45)CC3)c(O)c(OC)c2)c(OC)c1
logD [1]: 2.1
IC50 [2]: 500 nM
IC50 [3]: 500 nM
IC50 [4]: 400 nM
t1/2 [12]: 37 min
t1/2 [13]: 11.8 min
logD [7]: 5
solubility ([8]; buffer): > 100 µg/mL
solubility ([9]; buffer): < 1.6 µg/mL
Ratio IC50 [10]: 0.3
IC50 [11]: 9100 nM
inhibition (INH) [14]: 3.9%
Activity [15]: Non-toxic

logD [1]: 3.5
half-life at 1 µM [5]: 7.4 min
half-life at 1 µM [6]: 6.2 min
logD [7]: 3.6
solubility [8, 16]: 3.1 µg/mL (≈ 7.13 µM)
solubility [9, 17]: 3.1 µg/mL (≈ 7.13 µM)
Structure (SMILES): COc1cc(/C=C/C(C)=O)ccc1OCc1cn(-c2ccnc3cc(Cl)ccc23)nn1

Structure (SMILES): COc1ccc(C(=O)/C=C/c2ccc(O)c(CN3CCN(c4ccnc5cc(Cl)ccc45)CC3)c2)c(OC)c1
logD [1]: 2
IC50 [2]: 600 nM
IC50 [3]: 500 nM
IC50 [4]: 300 nM
t1/2 [12]: 58.6 min
t1/2 [13]: 45.4 min
logD [7]: 5.3
solubility ([8]; buffer): > 100 µg/mL
solubility ([9]; buffer): < 1.6 µg/mL
Ratio IC50 [10]: 0.2
IC50 [11]: 10000 nM
Activity [15]: Non-toxic

Structure (SMILES): COc1cc(/C=C/C(C)=O)ccc1O [DEHYDROZINGERONE]
IC50 [2]: > 20000 nM
IC50 [3]: > 20000 nM
IC50 [4]: > 10000 nM
inhibition (INH) [14]: 21.1%

Structure (SMILES): COc1cc(/C=C/C(C)=O)ccc1OCCN1CCN(c2ccnc3cc(Cl)ccc23)CC1
logD [1]: 1.2
IC50 [2]: 1200 nM
IC50 [3]: 1000 nM
IC50 [4]: 500 nM
half-life at 1 µM [5]: 9.8 min
half-life at 1 µM [6]: 5.6 min
logD [7]: 4.2
solubility ([8]; buffer): > 100 µg/mL
solubility [9, 17]: 1.6 µg/mL (≈ 3.43 µM)
Ratio IC50 [10]: 0.5
IC50 [11]: > 50000 nM

IC50 [11]: > 50000 nM
Structure (SMILES): COc1ccc(C(=O)/C=C/c2ccc(O)cc2)c(OC)c1
Ratio IC50 [10]: 1.9

Structure (SMILES): CCN(CC)CCCC(C)Nc1ccnc2cc(Cl)ccc12 (stereo not given) [CHLOROQUINE]
t1/2 [12]: > 250 min

Structure (SMILES): OCCN1CCN(c2ccnc3cc(Cl)ccc23)CC1
IC50 [2]: 5200 nM
IC50 [3]: 3800 nM
IC50 [4]: 1000 nM
Ratio IC50 [10]: 3.9
IC50 [11]: > 50000 nM

Structure (SMILES): CC(C)C[C@H](NC(=O)[C@H]1O[C@@H]1C(=O)O)C(=O)NCCCCN=C(N)N [E-64]
IC50 [11]: 55 nM

Structure (SMILES): COc1cc(/C=C/C(C)=O)ccc1OCCNc1ccnc2cc(Cl)ccc12
logD [1]: 1.8
IC50 [2]: 1000 nM
IC50 [3]: 1500 nM
IC50 [4]: 100 nM
t1/2 [12]: 10.5 min
t1/2 [13]: 13.4 min
logD [7]: 3
solubility [8, 16]: 50 µg/mL (≈ 126 µM)
solubility [9, 17]: 6.3 µg/mL (≈ 15.9 µM)
Ratio IC50 [10]: 0.6
IC50 [11]: > 50000 nM
inhibition (INH) [14]: 12.3%

IC50 [11]: > 50000 nM
Structure (SMILES): CC(=O)/C=C/c1ccc(O)cc1
Ratio IC50 [10]: > 5

Structure (SMILES): Clc1ccc2c(N3CCNCC3)ccnc2c1
IC50 [2]: 700 nM
IC50 [3]: 900 nM
IC50 [4]: 300 nM
IC50 [11]: > 50000 nM
inhibition (INH) [14]: 5.8%

Structure (SMILES): CC(=O)/C=C/c1ccc(O)c(CN2CCN(c3ccnc4cc(Cl)ccc34)CC2)c1
logD [1]: 0.8
IC50 [2]: 1700 nM
IC50 [3]: 3100 nM
IC50 [4]: 700 nM
t1/2 [12]: 7.5 min
t1/2 [13]: 15 min
logD [7]: 4.2
solubility ([8]; buffer): > 100 µg/mL
solubility ([9]; buffer): < 1.6 µg/mL
Ratio IC50 [10]: 0.5
IC50 [11]: 29900 nM
inhibition (INH) [14]: 11.6%

logD [1]: 4.3
t1/2 [12]: 51.1 min
t1/2 [13]: 56.8 min
logD [7]: 4.3
solubility ([8]; buffer): < 1.6 µg/mL
solubility ([9]; buffer): < 1.6 µg/mL
IC50 [11]: 10800 nM
Structure (SMILES): COc1ccc(C(=O)/C=C/c2ccc(OCc3cn(-c4ccnc5cc(Cl)ccc45)nn3)c(OC)c2)c(OC)c1
Ratio IC50 [10]: 1.6
inhibition (INH) [14]: 15.4%

Structure (SMILES): COc1ccc(C(=O)/C=C/c2ccc(O)c(OC)c2)c(OC)c1
IC50 [2]: 5300 nM
IC50 [3]: 7300 nM
IC50 [4]: > 10000 nM
Ratio IC50 [10]: > 5
IC50 [11]: > 50000 nM
inhibition (INH) [14]: 27.9%

Structure (SMILES): OCCNc1ccnc2cc(Cl)ccc12
IC50 [2]: 2600 nM
IC50 [3]: 1000 nM
IC50 [4]: 200 nM
Ratio IC50 [10]: 4.9
IC50 [11]: > 50000 nM
inhibition (INH) [14]: 0.9%

Structure (SMILES): COc1ccc(C(=O)/C=C/c2ccc(OCCNc3ccnc4cc(Cl)ccc34)c(OC)c2)c(OC)c1
logD [1]: 2.8
IC50 [2]: 800 nM
IC50 [3]: 1100 nM
IC50 [4]: 400 nM
t1/2 [12]: 17.5 min
t1/2 [13]: 12.7 min
logD [7]: 4.2
solubility ([8]; buffer): > 100 µg/mL
solubility [9, 17]: 3.1 µg/mL (≈ 5.97 µM)
Ratio IC50 [10]: 0.3
IC50 [11]: 22900 nM

Structure (SMILES): COc1cc(/C=C/C(C)=O)cc(CN2CCN(c3ccnc4cc(Cl)ccc34)CC2)c1O
logD [1]: 0.9
IC50 [2]: 1000 nM
IC50 [3]: 1700 nM
IC50 [4]: 500 nM
t1/2 [13]: 14 min
logD [7]: 3.9
solubility ([8]; buffer): > 100 µg/mL
solubility [9, 17]: 1.6 µg/mL (≈ 3.54 µM)
Ratio IC50 [10]: 0.5
IC50 [11]: > 50000 nM
inhibition (INH) [14]: 16.8%
